According to ChEMBL document CHEMBL2169813, “Cell death triggered by synthetic flavonoids in human leukemia cells is amplified by the inhibition of extracellular signal-regulated kinase signaling” (Eur J Med Chem, 2012):
Calls of active or inactive are those of the source. No cut-off for these calls is given here.

Legend:
HL-60 [1] = test: Induction of apoptosis in human HL60 cells assessed as incidence of condensed and fragmented chromatin at 30 uM incubated for 24 hrs by fluorescent microscopy; format: functional, cell-based
PBMC [2] = test: Cytotoxicity against human fresh PBMCs up to 30 uM; format: cell-based
In short: (§1)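 HL-60 cells, quiescent (fresh) PBMC and phytohemagglutinin-activated healthy human PBMC cultured 48 h over a concentration range of compound. Proliferation measured. Means ± SE of two independent experiments, each in triplicate.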

HL-60 [3] = test: Cell cycle arrest in human HL60 cells assessed as accumulation at G2/M phase at 30 uM incubated for 24 hrs by flow cytometry (reference value: 33.2 +/- 2.1%); format: functional
HL-60 [4] = test: Increase in apoptosis in human HL60 cells assessed as hypodiploid cells level incubated for 24 hrs in presence of 10 uM MEK1/2 inhibitor PD98059 by flow cytometry (reference value: 16%); format: functional
In short: (§2)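 HL-60 cells preincubated 1 h with PD98059 (10 µM), SP600125 (10 µM) or SB203580 (2 µM), then treated with compound. Hypodiploid (apoptotic) cells quantified by flow cytometry of propidium iodide-stained nuclei. Three independent experiments, each in triplicate.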

HL-60 [5] = test: Induction of caspase activation in human HL60 cells assessed as increase in PARP cleavage at 30 uM incubated for 24 hrs by immunoblotting method; format: functional, cell-based
In short: (§3)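 HL-60 cells (1 × 10⁶/mL) exposed to compound, harvested at 24 h. Lysed in Tris-HCl pH 7.4/Triton X-100 buffer with phosphatase and protease inhibitors, 15 min at 4 °C. Equal protein run on SDS-PAGE (7.5% PARP, 12.5% caspases) and immunoblotted on PVDF. β-Actin used as loading control.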

HL-60 [6] = test: Induction of procaspase-9 cleavage in human HL60 cells at 30 uM incubated for 24 hrs by immunoblotting method; format: functional, cell-based; in short: as §3
HL-60 [7] = test: Cell cycle arrest in human HL60 cells assessed as accumulation at subG1 phase at 10 uM incubated for 24 hrs by flow cytometry (reference value: 2.3 +/- 0.5%); format: functional
[8] = biological target: T1, MAP kinase p38 (Homo sapiens) (UniProt O15264+Q15759+Q16539+P53778); test: Induction of p38MAPK phosphorylation in human HL60 cells after 2 hrs by Western blotting; format: cell-based; conditions: HL-60
In short: (§4)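 HL-60 cells (1 × 10⁶/mL) treated with compound (10–30 µM) for various times. Where used, PD98059 (10 µM) was added 1 h beforehand. Lysates run on 10% SDS-PAGE and immunoblotted for phosphorylated ERK 1/2, JNK/SAPK or p38MAPK. Blots stripped and reprobed for the total kinase as loading control.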

HL-60 [9] = test: Induction of apoptosis in human HL60 cells assessed as hypodiploid cells level incubated for 24 hrs in presence of 2 uM p38MAPK inhibitor SB203580 by flow cytometry; format: functional, cell-based; in short: as §2
PBMC [10] = test: Cytotoxicity against human proliferating PBMCs up to 30 uM; format: cell-based; in short: as §1
HL-60 [11] = test: Cytotoxicity against human HL60 cells after 72 hrs by MTT assay; format: functional, cell-based; conditions: HL-60, 72 h
In short: (§5)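 MTT colorimetric assay on HL-60 and HL-60/MX1 cells (RPMI 1640, 10% heat-inactivated FBS), 72 h exposure, absorbance 570 nm. IC50 obtained graphically by curve fitting. Means ± S.E. of three independent experiments, each in triplicate.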

HL-60 [12] = test: Induction of apoptosis in human HL60 cells assessed as hypodiploid cells level at 30 uM incubated for 24 hrs in presence of caspase-3 and -7 inhibitor z-DEVD-fmk by flow cytometry; format: functional, cell-based
In short: (§6)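 HL-60 cells given 30 µM compound for 24 h, alone or with z-VAD-fmk (100 µM), z-DEVD-fmk, z-IETD-fmk or z-LEHD-fmk (each 50 µM). Propidium iodide staining, hypodiploid cells quantified by flow cytometry. Three independent experiments, each in triplicate.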

HL-60 [13] = test: Cell cycle arrest in human HL60 cells assessed as accumulation at G1 phase at 10 uM incubated for 24 hrs by flow cytometry (reference value: 48 +/- 1.6%); format: functional
HL-60 [14] = test: Cell cycle arrest in human HL60 cells assessed as accumulation at G2/M phase at 10 uM incubated for 24 hrs by flow cytometry (reference value: 33.2 +/- 2.1%); format: functional
[15] = Cytotoxicity against human HL60/MX1 cells after 72 hrs by MTT assay; format: functional, cell-based; conditions: HL60/MX1, 72 h; in short: as §5
[16] = biological target: T2, Mitogen-activated protein kinase; ERK1/ERK2 (Homo sapiens) (UniProt P27361+P28482); test: Induction of ERK1/2 phosphorylation in human HL60 cells after 30 mins in presence of 10 uM MEK1/2 inhibitor PD98059 by Western blotting; format: cell-based; conditions: HL-60; in short: as §4
T2 sequence (P27361 whole entry, looked up): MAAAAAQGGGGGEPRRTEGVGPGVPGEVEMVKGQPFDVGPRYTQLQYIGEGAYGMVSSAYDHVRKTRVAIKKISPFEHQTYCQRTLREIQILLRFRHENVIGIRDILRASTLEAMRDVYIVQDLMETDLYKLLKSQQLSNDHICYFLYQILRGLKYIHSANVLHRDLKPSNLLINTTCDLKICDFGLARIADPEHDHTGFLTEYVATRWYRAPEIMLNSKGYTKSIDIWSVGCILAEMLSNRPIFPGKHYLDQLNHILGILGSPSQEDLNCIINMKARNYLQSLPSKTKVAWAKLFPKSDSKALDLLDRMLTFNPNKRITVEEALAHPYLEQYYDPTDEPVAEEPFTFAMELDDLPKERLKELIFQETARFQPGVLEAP
T2 sequence (P28482 whole entry, looked up): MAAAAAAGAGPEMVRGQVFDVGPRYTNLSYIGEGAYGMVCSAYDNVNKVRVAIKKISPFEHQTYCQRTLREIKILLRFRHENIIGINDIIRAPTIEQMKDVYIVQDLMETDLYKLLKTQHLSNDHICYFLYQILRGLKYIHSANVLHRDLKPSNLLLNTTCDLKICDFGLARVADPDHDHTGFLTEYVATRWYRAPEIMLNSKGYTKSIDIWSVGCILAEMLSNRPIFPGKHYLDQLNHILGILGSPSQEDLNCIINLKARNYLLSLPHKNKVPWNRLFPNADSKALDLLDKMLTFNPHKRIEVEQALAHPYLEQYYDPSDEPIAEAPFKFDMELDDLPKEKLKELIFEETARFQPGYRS

[17] = biological target: T2, Mitogen-activated protein kinase; ERK1/ERK2 (Homo sapiens); test: Induction of ERK1/2 phosphorylation in human HL60 cells after 6 hrs by Western blotting; format: cell-based; conditions: HL-60; in short: as §4
HL-60 [18] = test: Cytotoxicity against human HL60 cells at 100 uM after 72 hrs by MTT assay
HL-60 [19] = test: Cell cycle arrest in human HL60 cells assessed as accumulation at subG1 phase at 30 uM incubated for 24 hrs by flow cytometry (reference value: 2.3 +/- 0.5%); format: functional
HL-60 [20] = test: Induction of p21'Cip1 protein expression in human HL60 cells at 30 uM incubated for 24 hrs by Western blotting method; format: functional, cell-based; in short: as §3
HL-60 [21] = test: Induction of procaspase-6 processing in human HL60 cells at 30 uM incubated for 24 hrs by immunoblotting method; format: functional, cell-based; in short: as §3
HL-60 [22] = test: Induction of apoptosis in human HL60 cells assessed as hypodiploid cells level at 30 uM incubated for 24 hrs in presence of caspase inhibitor z-VAD-fmk by flow cytometry; format: functional, cell-based; in short: as §6
[23] = biological target: T3, c-Jun N-terminal kinase, JNK (Homo sapiens) (UniProt P45983+P53779+P45984); test: Induction of JNK/SAPK phosphorylation in human HL60 cells after 30 mins by Western blotting; format: cell-based; conditions: HL-60; in short: as §4
HL-60 [24] = test: Induction of apoptosis in human HL60 cells assessed as hypodiploid cells level incubated for 24 hrs in presence of 10 uM JNK/SAPK inhibitor SP600125 by flow cytometry; format: functional, cell-based; in short: as §2
HL-60 [25] = test: Induction of apoptosis in human HL60 cells assessed as hypodiploid cells level at 30 uM incubated for 24 hrs in presence of caspase-8 inhibitor z-IETD-fmk by flow cytometry; format: functional, cell-based; in short: as §6
HL-60 [26] = test: Induction of cyclin D1 protein expression in human HL60 cells at 30 uM incubated for 24 hrs by Western blotting method; format: functional, cell-based; in short: as §3
HL-60 [27] = test: Induction of Bid protein cleavage in human HL60 cells at 30 uM incubated for 24 hrs by Western blotting method; format: functional, cell-based; in short: as §3
HL-60 [28] = test: Induction of apoptosis in human HL60 cells assessed as hypodiploid cells level at 30 uM incubated for 24 hrs in presence of caspase-9 inhibitor z-LEHD-fmk by flow cytometry; format: functional, cell-based; in short: as §6
HL-60 [29] = test: Induction of procaspase-7 processing in human HL60 cells at 30 uM incubated for 24 hrs by immunoblotting method; format: functional, cell-based; in short: as §3
HL-60 [30] = test: Cell cycle arrest in human HL60 cells assessed as accumulation at G1 phase at 30 uM incubated for 24 hrs by flow cytometry (reference value: 48 +/- 1.6%); format: functional
[31] = biological target: T3, c-Jun N-terminal kinase, JNK (Homo sapiens); test: Induction of JNK/SAPK phosphorylation in human HL60 cells after 6 hrs by Western blotting; format: cell-based; conditions: HL-60; in short: as §4
HL-60 [32] = test: Cell cycle arrest in human HL60 cells assessed as accumulation at S phase at 10 uM incubated for 24 hrs by flow cytometry (reference value: 16.7 +/- 0.5%); format: functional
HL-60 [33] = test: Induction of apoptosis in human HL60 cells assessed as changes in nuclear morphology at 30 uM incubated for 24 hrs by fluorescence microscopy (reference value: 4.9 +/- 1.0%)
HL-60 [34] = test: Cell cycle arrest in human HL60 cells assessed as accumulation at S phase at 30 uM incubated for 24 hrs by flow cytometry (reference value: 16.7 +/- 0.5%); format: functional
HL-60 [35] = test: Induction of DNA fragmentation in human HL60 cells at 30 uM incubated for 24 hrs by agarose gel electrophoresis; format: functional, cell-based
In short: (§7)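 HL-60 cells treated with the indicated concentrations. Genomic DNA extracted, run on agarose gel and visualised under UV after ethidium bromide staining, looking for internucleosomal fragmentation.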

HL-60 [36] = test: Induction of cytochrome-c release in human HL60 cells at 30 uM incubated for 24 hrs by immunoblotting method; format: functional, cell-based
In short: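 HL-60 cells treated 24 h with 30 µM compound. Cytosolic extracts immunoblotted for cytochrome c released from mitochondria. β-Actin used as loading control.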

HL-60 [37] = test: Induction of procaspase-3 processing in human HL60 cells at 30 uM incubated for 24 hrs by immunoblotting method; format: functional, cell-based; in short: as §3
HL-60 [38] = test: Cytotoxicity against human HL60 cells up to 30 uM after 72 hrs by MTT assay; format: functional, cell-based
HL-60 [39] = test: Induction of DNA fragmentation in human HL60 cells at 10 uM incubated for 24 hrs by agarose gel electrophoresis; format: functional, cell-based; in short: as §7
HL-60 [40] = test: Induction of procaspase-8 hydrolysis in human HL60 cells at 30 uM incubated for 24 hrs by immunoblotting method; format: functional, cell-based; in short: as §3
[41] = biological target: T1, MAP kinase p38 (Homo sapiens); test: Induction of p38MAPK phosphorylation in human HL60 cells after 30 mins by Western blotting; format: cell-based; conditions: HL-60; in short: as §4
[42] = biological target: T2, Mitogen-activated protein kinase; ERK1/ERK2 (Homo sapiens); test: Induction of ERK1/2 phosphorylation in human HL60 cells after 30 mins by Western blotting; format: cell-based; conditions: HL-60; in short: as §4

Activity [8]: inactive
Activity [16]: inactive
Activity [17]: Active
Activity [23]: Active
Activity [31]: Active
Activity [41]: Active
Activity [42]: Active
Structure (SMILES): COC(=O)c1c(C)c(C)cc2c(=O)cc(-c3ccccc3Cl)oc12
Activity (HL-60 [1]): Active
Activity (PBMC [2]): Non-toxic
Activity (HL-60 [3]): 13.5%
Activity (HL-60 [4]): 32%
Activity (HL-60 [5]): Active
Activity (HL-60 [6]): Active
Activity (HL-60 [7]): 6.3%
Activity (HL-60 [9]): Active
Activity (PBMC [10]): Non-toxic
IC50 (HL-60 [11]): 9.3 µM
Activity (HL-60 [12]): inactive
Activity (HL-60 [13]): 54.9%
Activity (HL-60 [14]): 22.9%
IC50 [15]: 70.7 µM
Activity (HL-60 [18]): Active
Activity (HL-60 [19]): 28.1%
Activity (HL-60 [20]): Active
Activity (HL-60 [21]): Active
Activity (HL-60 [22]): inactive
Activity (HL-60 [24]): Active
Activity (HL-60 [25]): inactive
Activity (HL-60 [26]): Active
Activity (HL-60 [27]): Active
Activity (HL-60 [28]): inactive
Activity (HL-60 [29]): Active
Activity (HL-60 [30]): 47.2%
Activity (HL-60 [32]): 16.7%
Activity (HL-60 [33]): 30.6%
Activity (HL-60 [34]): 7.8%
Activity (HL-60 [35]): Active
Activity (HL-60 [36]): Active
Activity (HL-60 [37]): Active
Activity (HL-60 [38]): Active
Activity (HL-60 [39]): Active
Activity (HL-60 [40]): Active
